These results are taken from ChEMBL document CHEMBL4017500 (J Med Chem, 2017).

The structures appear in SMILES notation. Active and inactive are the calls of the source. The rule behind the calls is not given here. A value given as a limit tells only on which side of the number the result lay.

As usually defined, the IC50 is the concentration at which inhibition is half-maximal. Lower therefore signals greater potency. Broadly, the inhibition is the change of the read-out against control, counted positive when it falls.

Data set [1] deals with Metallo-beta-lactamase type 2 (Klebsiella pneumoniae) (UniProt C7C422). The data set can be described thus: Inhibition of NDM1 in Klebsiella pneumoniae isolate Pd1.55 assessed as potentiation of imipenem-induced antibacterial activity by measuring imipenem MIC at 100 mg/L after 18 to 20 hrs by broth microdilution assay (reference value: 8 mg/L). On the technique in general: Dilution methods test growth across graded concentrations, often in twofold steps.

Data set [2] has the same target. As to the kind of experiment: Inhibition of NDM1 in Klebsiella pneumoniae isolate Pd1.48 assessed as potentiation of imipenem-induced antibacterial activity by measuring imipenem MIC at 100 mg/L after 18 to 20 hrs by broth microdilution assay (reference value: 8 mg/L).
The test system of data set [3] is Escherichia coli. The data set can be described thus: Inhibition of NDM1 in Escherichia coli isolate Ah8.74 assessed as potentiation of imipenem-induced antibacterial activity by measuring imipenem MIC at 100 mg/L after 18 to 20 hrs by broth microdilution assay (reference value: 8 mg/L).
Data set [4] is described as follows: Inhibition of bacterial MBP-fused NDM1 expressed in Escherichia coli BL21(DE3) ausing fluorocillin as substrate preincubated for 20 mins followed by substrate addition measured at 1 sec time interval for 25 mins by fluorescence assay. On the set-up: species or system Bacteria. The essentials:
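NDM-1 pre-incubated 20 min with inhibitor (final 100 μM to 1 nM) in 50 mM HEPES pH 7.0 with 2 mM CHAPS. Reaction started with fluorocillin (final 87 nM, below KM), NDM-1 final 25 pM. Fluorescence read at λex/em 495/525 nm, 10 reads over ~25 min.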

Data set [5] has as its system HEK293. The data set can be described thus: Cytotoxicity against HEK293 cells assessed as reduction in cell viability up to 400 uM after 4 to 24 hrs by Cell-titer blue reagent based spectrophotometric assay. To be noted: human. In a few lines:
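HEK293 cells seeded at 10,000/well 12 h before treatment. Exposed to compound or DMSO vehicle for 4 or 24 h in DMEM with 10% serum and penicillin-streptomycin, n=6 per treatment per time point. Cell-Titer Blue added for 1 h, fluorescence read at 536ex/595em. Viability relative to vehicle (=1.0); ANOVA with Tukey post-hoc.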

Data set [6] relates to Klebsiella pneumoniae. The data set can be described thus: Effect on growth of Klebsiella pneumoniae isolate Cm1.62 at 100 mg/L after 18 to 20 hrs by broth microdilution assay. In a few lines: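 Mueller-Hinton broth microdilution per CLSI, triplicate. blaNDM-1 clinical isolates grown from OD600 0.1 to 0.224 (~1–2 × 10^8 CFU/mL), diluted 3 μL into 4997 μL MH, and 100 μL added to 100 μL of compound (100 mg/L) alone. Incubated 37 °C for 18–20 h, then scored for growth.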

Data set [7] can be described thus: Inhibition of bacterial MBP-fused NDM1 expressed in Escherichia coli BL21(DE3) ausing chromacef as substrate preincubated for 20 mins followed by substrate addition measured after 0.3 mins. On the set-up: species or system Bacteria. In a few lines: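 Preincubated 20 min, then 3 μM substrate (~3×KM) added. A442 followed ~0.3 min at 25 °C. Activity scaled to uninhibited (100%) and no-enzyme (0%) controls, fitted to a Hill-type equation.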

The test system of data set [8] is Escherichia coli. The data set can be described thus: Inhibition of NDM1 in Escherichia coli isolate Ah8.71 assessed as potentiation of imipenem-induced antibacterial activity by measuring imipenem MIC at 100 mg/L after 18 to 20 hrs by broth microdilution assay (reference value: 16 mg/L).
Data set [9] relates to Escherichia coli. As to the kind of experiment: Inhibition of NDM1 in Escherichia coli isolate Ch8.70 assessed as potentiation of imipenem-induced antibacterial activity by measuring imipenem MIC at 100 mg/L after 18 to 20 hrs by broth microdilution assay (reference value: 16 mg/L).
Data set [10] in a line: Selectivity ratio of compound effect for inhibition of bacterial MBP-fused NDM1 expressed in Escherichia coli BL21(DE3) to compound effect for inhibition of human MMP12 (Phe99 to Leu271 residues) expressed in Escherichia coli.
Data set [11] concerns Escherichia coli. The data set can be described thus: Inhibition of NDM1 in Escherichia coli isolate Ah8.73 assessed as potentiation of imipenem-induced antibacterial activity by measuring imipenem MIC at 100 mg/L after 18 to 20 hrs by broth microdilution assay (reference value: 16 mg/L).
The target in data set [12] is 72 kDa type IV collagenase (Homo sapiens) (UniProt P08253). The data set can be described thus: Inhibition of human MMP2 (Tyr110 to Asp452 residues) expressed in yeast at 10 uM using Mca-Pro-LeuGly-Leu-Dpa-Ala-Arg-NH2.AcOH as substrate preincubated for 30 mins followed by substrate addition measured after 20 mins by fluorescence assay relative to control. The essentials:
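Human recombinant MMP-2 (1.16 U/well) or MMP-12 (0.007 U/well) in 50 mM HEPES, 10 mM CaCl2, 0.05% Brij-35, pH 7.5. Enzyme and inhibitor pre-incubated 30 min at 37 °C, then OmniMMP fluorogenic substrate (4 μM) added. Fluorescence rise followed 20 min at ex/em 320/400 nm. Activity relative to no-inhibitor wells, with 200 μM NSA as 0%. Run in triplicate.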

Data set [13] addresses Carbonic anhydrase 2 (Homo sapiens) (UniProt P00918). As to the kind of experiment: Inhibition of human carbonic anhydrase 2 at 10 uM using p-nitrophenyl acetate as substrate preincubated for 10 mins followed by substrate addition measured for 15 mins. The essentials: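 hCAII (100 nM) in 50 mM HEPES pH 8.0 pre-incubated with inhibitor for 10 min at 30 °C. p-Nitrophenyl acetate (500 μM) then added and absorbance at 405 nm followed 15 min. Activity relative to no-inhibitor wells, with 50 μM benzene sulfonamide as 0%. Run in triplicate.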

In data set [14] the test system is Bacteria. As to the kind of experiment: Binding affinity to bacterial CoCoNDM-1 expressed in Escherichia coli BL21(DE3) assessed as metal stripping at 1 to 2 equiv after 30 mins by UV-Visible spectroscopic method. In a few lines: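 Apo-NDM-1 at 300 μM in 50 mM HEPES, 150 mM NaCl, pH 6.8, loaded with 2 molar equiv CoCl2. […] Absorbance read 300–700 nm at 25 °C as difference spectra against buffer blank, normalized at 700 nm.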

For data set [15], the system named is Bacteria. As to the kind of experiment: Binding affinity to bacterial NDM-1 expressed in Escherichia coli BL21(DE3) assessed as intrinsic tryptophan fluorescence quenching up to 32 uM after 30 mins by luminescence spectrometric method relative to control. The essentials:
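NDM-1 at 2 μM final in 50 mM HEPES pH 7.5 mixed with compound at 4–32 μM, incubated 30 min. Emission scanned 300–400 nm with excitation at 280 nm. Relative tryptophan fluorescence read at 348 nm, with buffer set to 0% and inhibitor-free NDM-1 to 100%. Control run with 2 μM L-tryptophan in place of enzyme.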

Metallo-beta-lactamase type 2 (Klebsiella pneumoniae), sequence (C7C422 whole entry): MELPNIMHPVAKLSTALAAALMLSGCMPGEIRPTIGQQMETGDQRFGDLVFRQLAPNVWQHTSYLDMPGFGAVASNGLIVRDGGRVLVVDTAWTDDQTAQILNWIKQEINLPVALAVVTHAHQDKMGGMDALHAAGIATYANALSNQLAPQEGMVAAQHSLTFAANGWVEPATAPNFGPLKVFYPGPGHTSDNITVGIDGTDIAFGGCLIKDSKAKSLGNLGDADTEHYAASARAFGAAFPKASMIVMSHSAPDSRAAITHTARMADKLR
72 kDa type IV collagenase (Homo sapiens), sequence (P08253 110-660 limits assumed): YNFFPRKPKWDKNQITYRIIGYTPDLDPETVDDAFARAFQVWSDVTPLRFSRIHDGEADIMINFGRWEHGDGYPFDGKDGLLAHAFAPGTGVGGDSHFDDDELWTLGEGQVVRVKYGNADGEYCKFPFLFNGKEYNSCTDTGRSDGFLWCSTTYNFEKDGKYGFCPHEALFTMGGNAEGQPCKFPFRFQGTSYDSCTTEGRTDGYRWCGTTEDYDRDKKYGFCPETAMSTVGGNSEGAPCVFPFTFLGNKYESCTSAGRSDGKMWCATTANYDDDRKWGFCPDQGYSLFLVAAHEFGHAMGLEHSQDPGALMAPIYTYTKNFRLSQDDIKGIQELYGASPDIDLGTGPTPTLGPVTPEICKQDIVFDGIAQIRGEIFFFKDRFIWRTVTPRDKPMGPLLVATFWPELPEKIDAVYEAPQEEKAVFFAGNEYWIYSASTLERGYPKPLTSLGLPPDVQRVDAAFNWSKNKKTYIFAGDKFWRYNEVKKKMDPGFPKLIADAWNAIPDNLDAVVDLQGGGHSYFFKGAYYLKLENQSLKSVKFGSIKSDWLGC

For `Nc1cccc(-c2cc(C(=O)O)nc(C(=O)O)c2)c1`, the MIC came to 0.5 µg/mL in data set [1]; 0.5 µg/mL in data set [2]; 0.5 µg/mL in data set [3]; 1 µg/mL in data set [8]; 0.5 µg/mL in [9]; 0.5 µg/mL in [11]. The IC50 in [4] came to 80 nM; in data set [7], 320 nM. Moreover, the Activity result is “Non-Toxic” in data set [5], “Non-Toxic” in data set [6] and 50 to 60% in data set [15]. Also, the Selectivity ratio in data set [10] lay within 100 to 1000. Further, the inhibition in [12] is below 6%. Further, in data set [13], the inhibition entry was “inactive”. Further, the result in [14] was Active.
